Assay results reported in ChEMBL document CHEMBL5380804, “Discovery of 2-(3-Benzamidopropanamido)thiazole-5-carboxylate Inhibitors of the Kinesin HSET (KIFC1) and the Development of Cellular Target Engagement Probes” (J Med Chem, 2023).

Assays:
[1] = target: T1, Kinesin-like protein KIFC1 (Homo sapiens, UniProt Q9BW19); assay: Displacement of FP-Probe from N-terminal His-tagged full length recombinant human HSET incubated for 2 hrs by fluorescence polarization based competitive binding assay
T1 sequence (Q9BW19 whole entry): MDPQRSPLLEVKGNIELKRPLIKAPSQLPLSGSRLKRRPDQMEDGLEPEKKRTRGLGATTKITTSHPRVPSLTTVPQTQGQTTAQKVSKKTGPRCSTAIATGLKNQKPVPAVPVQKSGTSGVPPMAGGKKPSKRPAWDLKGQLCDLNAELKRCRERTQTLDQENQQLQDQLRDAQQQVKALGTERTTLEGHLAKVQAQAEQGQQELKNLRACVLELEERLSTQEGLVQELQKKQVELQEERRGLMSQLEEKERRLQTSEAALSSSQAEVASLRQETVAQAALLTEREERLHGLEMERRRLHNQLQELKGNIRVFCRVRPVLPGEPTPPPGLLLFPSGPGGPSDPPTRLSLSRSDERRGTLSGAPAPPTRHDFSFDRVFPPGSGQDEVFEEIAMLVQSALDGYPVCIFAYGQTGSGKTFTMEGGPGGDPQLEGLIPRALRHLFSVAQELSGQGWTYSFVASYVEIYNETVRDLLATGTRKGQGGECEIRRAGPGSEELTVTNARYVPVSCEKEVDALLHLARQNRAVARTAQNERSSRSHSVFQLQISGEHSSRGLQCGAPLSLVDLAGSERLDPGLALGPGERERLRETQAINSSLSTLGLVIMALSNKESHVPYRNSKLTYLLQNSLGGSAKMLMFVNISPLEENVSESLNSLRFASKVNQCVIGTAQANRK
How it was run: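 Competitive FP assay with 400 nM full-length human N-His HSET and 2.5 nM sulfoCy5 probe in 20 mM HEPES pH 7.5, 200 mM NaCl, 10 mM MgCl2, 1 mM TCEP, 0.1 mM Triton X-100, 5% glycerol. 11-point compound series from 100 to 0.001 μM final.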

[2] = target: T2, Kinesin-like protein KIFC1 (Homo sapiens) (UniProt Q9BW19); assay: Binding affinity to HSET in human DLD-1 assessed as fold increase in signal at 3 uM incubated for 45 mins by Alexa-488 fluorophore staining immunofluorescence analysis; assay type: cell-based
T2 sequence (whole entry): T1 sequence (Q9BW19 whole entry)
How it was run: (§1)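 DLD1 4N cells and CRISPR HSET-knockout DLD1 cells pretreated 2 h with 8 μM pro-TAME, then 45 min with 3 μM TCO click probe plus 8 μM MG-132 in DMEM/1% FBS. After washes, fixed in 4% PFA and reacted with 400 nM tetrazine-Cy5 for 10 min at room temperature. Stained for pericentrin, KIFC1 (Alexa-488) and DAPI; confocal 40× imaging; signal expressed relative to tetrazine-Cy5 alone.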

[3] = target: T2, Kinesin-like protein KIFC1 (Homo sapiens); assay: Binding affinity to HSET in human DLD-1 with HSET knockout assessed as fold increase in signal at 3 uM incubated for 45 mins by Alexa-488 fluorophore staining immunofluorescence analysis; assay type: cell-based; how it was run: as §1
[4] = target: T1, Kinesin-like protein KIFC1; assay: Binding affinity to N-terminal His-tagged full length recombinant human HSET assessed as dissociation constant incubated for 3 hrs in presence of 70 ug/ml of microtubules by fluorescence polarization assay
How it was run: (§2)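 Full-length human N-His HSET titrated from 2000 to 0.5 nM. Preincubated 10 min with paclitaxel-stabilized preformed microtubules or reconstitution buffer, then added to 2.5 nM sulfoCy5 probe. Buffer: 20 mM HEPES pH 7.5, 200 mM NaCl, 10 mM MgCl2, 1 mM TCEP, 0.1 mM Triton X-100, 5% glycerol.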

[5] = target: T1, Kinesin-like protein KIFC1; assay: Binding affinity to N-terminal His-tagged full length recombinant human HSET assessed as dissociation constant incubated for 3 hrs in presence of 7 ug/ml of microtubules by fluorescence polarization assay; how it was run: as §2
[6] = target: T2, Kinesin-like protein KIFC1 (Homo sapiens); assay: Inhibition of N-terminal His-tagged full length recombinant human HSET assessed as inhibition of microtubule-stimulated ATPase activity incubated for 10 mins in presence of ultra-ATP by ADP-Glo kinase assay relative to control
[7] = target: T2, Kinesin-like protein KIFC1 (Homo sapiens); assay: Displacement of CCT369834 probe from HSET in human DLD-1 cells assessed as decrease in localization of CCT369834 probe at 0.1 to 10 uM incubated for 45 mins by Alexa-488 fluorophore staining immunofluorescence analysis; assay type: cell-based; settings: dose 0.1-10 µM
How it was run: (§3)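 Target engagement in DLD1 4N cells, with HSET-knockout DLD1 as negative control. Cells pretreated 2 h with 8 μM pro-TAME, then given 3 μM TCO probe alone or with competitor plus 8 μM MG-132 in 1% FBS medium for 45 min. Washed, PFA-fixed, then 400 nM tetrazine-Cy5 for 10 min. Stained for pericentrin, KIFC1 and DAPI, followed by confocal 3D segmentation of mitotic poles. Cy5/KIFC1 pole intensity ratio, with KO signal subtracted, normalized to probe-alone control; n > 100 cells per replicate, two replicates per concentration.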

[8] = target: T2, Kinesin-like protein KIFC1 (Homo sapiens); assay: Displacement of CCT369834 probe from HSET in human DLD-1 cells assessed as decrease in localization of CCT369834 probe at 0.1 to 10 uM incubated for 45 mins by DAPI staining immunofluorescence analysis; assay type: cell-based; settings: dose 0.1-10 µM; how it was run: as §3
[9] = target: T2, Kinesin-like protein KIFC1 (Homo sapiens); assay: Displacement of CCT369834 probe from HSET in human DLD-1 cells assessed as decrease in localization of CCT369834 probe at 0.1 to 10 uM incubated for 45 mins by TZ-Cy5 staining immunofluorescence analysis; assay type: cell-based; settings: dose 0.1-10 µM; how it was run: as §3

With CCOC(=O)c1sc(NC(=O)CCNC(=O)c2cccc(-c3noc(C)n3)c2)nc1C as the molecule, how does the IC50 [1] read?
Its IC50 is 109 nM.

How did the fold change (FC) [2] turn out when CCCOC(=O)c1sc(NC(=O)C[C@H](CCCN(C)CC#CCNC(=O)O[C@@H]2CC/C=C/CCC2)NC(=O)c2cccc(-c3noc(C)n3)c2)nc1C was run?
The fold change (FC) was 14.

What about the fold change (FC) [3] of the same molecule?
Its fold change (FC) is 7.

Which Kd [4] does the source give for CCCOC(=O)c1sc(NC(=O)C[C@H](CCCNC(=O)CCCCC[N+]2=C(/C=C/C=C/C=C3/N(C)c4ccc(S(=O)(=O)O)cc4C3(C)C)C(C)(C)c3cc(S(=O)(=O)O)ccc32)NC(=O)c2cccc(-c3noc(C)n3)c2)nc1C here?
Its Kd is 332 nM.

What about the Kd [5] of the same molecule?
The Kd was 315 nM.

With CCOC(=O)c1sc(NC(=O)CCNC(=O)C2CCCC(C)C2)nc1C (stereo not given) as the molecule, how does the inhibition [6] read?
Its inhibition is 47%.

Which inhibition [6] does the source give for CCOC(=O)c1sc(NC(=O)CCNC(=O)c2ccccc2)nc1C here?
The inhibition was 47%.

With CCCOC(=O)c1sc(NC(=O)C[C@H](CCCN(C)C)NC(=O)c2cccc(-c3noc(C)n3)c2)nc1C as the molecule, how does the Activity [7] read?
Its Activity is “Dose-Dependent Effect”.

And the Activity [8]?
The Activity was “Dose-Dependent Effect”.

And the Activity [9]?
The Activity was “Dose-Dependent Effect”.
